Data: ChEMBL document CHEMBL4364323, “Synthesis and biological evaluation of moxifloxacin-acetyl-1,2,3-1H-triazole-methylene-isatin hybrids as potential anti-tubercular agents against both drug-susceptible and drug-resistant Mycobacterium tuberculosis strains” (Eur J Med Chem, 2019)
Converted amounts (≈) assume the structure as drawn.

Experiments:
[1] = test system: Mycobacterium tuberculosis; assay: Antimycobacterial activity against Mycobacterium tuberculosis H37Rv incubated for 7 days by rapid direct susceptibility test; assay type: functional; conditions: 168 h
Outline: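 Two-fold compound dilutions were mixed with MTB suspension containing 4×10 -3 mg cells per well and incubated at 37 °C in a wet box. MIC was read from the quantity and state of cells in each well under a continuous visual high-magnification system and was re-determined 7 days later.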

[2] = Cytotoxicity against African green monkey Vero cells incubated for 72 hrs by MTT assay; assay type: cell-based; conditions: chlorocebus sabaeus
Outline: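 Compounds were dissolved in DMSO and tested at 128 to 4 μg/mL. VERO cells were grown in MEM with Earle's salts plus 10% FBS at 37 °C, 5% CO2, seeded at 1×10^4 cells/well and allowed to recover 24 h. Cells were then exposed to compound or drug-free medium for 72 h. Viability was read by MTT, and CC50 was calculated by Bliss analysis.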

[3] = Selectivity index, ratio of CC50 for African green monkey Vero cells to MIC for Mycobacterium tuberculosis H37Rv; assay type: toxicity; conditions: read-out: Selectivity Index
[4] = biological target: DNA gyrase subunit A/DNA gyrase subunit B (Mycobacterium tuberculosis (strain ATCC 25618 / H37Rv), UniProt P9WG45+P9WG47); assay: Inhibition of Mycobacterium tuberculosis DNA gyrase; assay type: protein-complex assay
[5] = Cmax in SPF ICR mouse at 100 mg/kg, sc; assay type: ADME, organism-based; parameters: dose 100 mg/kg, route subcutaneous; conditions: in vivo
Outline: (§1)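 Female SPF ICR mice (20-25 g) dosed once at 100 mg/kg by subcutaneous injection. Plasma concentration-time data were collected. Cmax, Tmax, t1/2 and AUC0-inf were taken directly from the experimental data.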

[6] = Half life in SPF ICR mouse at 100 mg/kg, sc; assay type: ADME, organism-based; conditions: in vivo
[7] = Tmax in SPF ICR mouse at 100 mg/kg, sc; assay type: ADME, organism-based; conditions: in vivo; outline: as §1
[8] = AUC (0 to infinity) in SPF ICR mouse at 100 mg/kg, sc; assay type: ADME, organism-based; parameters: dose 100 mg/kg, route subcutaneous, time infinity; conditions: in vivo; outline: as §1
CHO = assay: Cytotoxicity against CHO cells assessed as slight change in cell viability at 128 to 4 ug/ml; assay type: cell-based, Cricetulus griseus; conditions: chinese hamster

Sequence of DNA gyrase subunit A/DNA gyrase subunit B (P9WG45 whole entry): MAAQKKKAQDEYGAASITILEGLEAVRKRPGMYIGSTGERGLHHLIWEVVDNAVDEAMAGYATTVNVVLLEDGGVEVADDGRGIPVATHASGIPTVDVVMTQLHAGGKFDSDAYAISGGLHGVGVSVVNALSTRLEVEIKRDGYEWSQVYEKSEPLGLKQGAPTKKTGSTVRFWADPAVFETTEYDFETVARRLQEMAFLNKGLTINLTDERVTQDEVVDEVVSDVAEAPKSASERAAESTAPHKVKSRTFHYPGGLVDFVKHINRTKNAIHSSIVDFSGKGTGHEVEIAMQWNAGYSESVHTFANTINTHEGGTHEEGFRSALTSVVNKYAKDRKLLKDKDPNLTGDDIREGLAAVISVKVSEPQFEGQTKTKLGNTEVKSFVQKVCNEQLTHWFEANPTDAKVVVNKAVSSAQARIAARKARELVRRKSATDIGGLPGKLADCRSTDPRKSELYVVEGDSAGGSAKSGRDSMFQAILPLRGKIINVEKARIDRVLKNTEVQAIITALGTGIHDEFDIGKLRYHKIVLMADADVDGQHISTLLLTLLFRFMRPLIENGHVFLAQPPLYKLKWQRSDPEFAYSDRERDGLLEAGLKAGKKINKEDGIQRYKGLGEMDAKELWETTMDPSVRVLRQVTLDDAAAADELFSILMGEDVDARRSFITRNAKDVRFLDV
Sequence of DNA gyrase subunit A/DNA gyrase subunit B (P9WG47 whole entry): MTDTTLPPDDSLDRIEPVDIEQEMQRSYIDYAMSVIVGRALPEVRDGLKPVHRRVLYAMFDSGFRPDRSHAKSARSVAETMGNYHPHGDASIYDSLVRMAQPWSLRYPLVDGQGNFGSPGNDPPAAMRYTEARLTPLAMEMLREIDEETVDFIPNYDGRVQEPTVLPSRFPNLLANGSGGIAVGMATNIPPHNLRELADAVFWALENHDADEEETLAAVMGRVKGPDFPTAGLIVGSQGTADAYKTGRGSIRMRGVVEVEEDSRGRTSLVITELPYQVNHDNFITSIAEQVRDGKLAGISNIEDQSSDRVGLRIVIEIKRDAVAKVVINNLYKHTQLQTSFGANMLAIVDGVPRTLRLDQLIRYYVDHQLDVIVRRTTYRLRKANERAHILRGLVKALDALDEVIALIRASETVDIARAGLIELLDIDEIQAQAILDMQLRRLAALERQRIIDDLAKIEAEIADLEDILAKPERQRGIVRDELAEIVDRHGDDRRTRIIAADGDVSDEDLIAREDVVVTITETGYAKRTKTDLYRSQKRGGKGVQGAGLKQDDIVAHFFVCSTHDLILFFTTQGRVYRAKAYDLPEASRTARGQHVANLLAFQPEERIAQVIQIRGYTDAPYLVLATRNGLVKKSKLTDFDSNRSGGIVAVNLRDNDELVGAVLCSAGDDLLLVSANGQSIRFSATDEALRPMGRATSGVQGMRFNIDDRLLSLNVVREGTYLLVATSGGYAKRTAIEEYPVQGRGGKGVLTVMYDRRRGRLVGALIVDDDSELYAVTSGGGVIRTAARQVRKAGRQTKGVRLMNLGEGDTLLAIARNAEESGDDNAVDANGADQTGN

CO/N=C1/C(=O)N(Cc2cn(CC(=O)N3CCC[C@@H]4CN(c5c(F)cc6c(=O)c(C(=O)O)cn(C7CC7)c6c5OC)C[C@@H]43)nn2)c2ccccc21
MIC [1]: 0.5 µg/mL (≈ 0.716 µM) | CC50 at 72 h [2]: 128 µg/mL (≈ 183 µM) | selectivity ratio [3]: 256 | IC50 [4]: 8.59 µM | Cmax [5]: 3250 ng/mL | half-life [6]: 186 min | Tmax [7]: 39 min | AUC(0-inf) [8]: 6440 ng·h/mL | Activity (CHO): Toxic

COc1c(N2C[C@H]3CCCN(C(=O)Cn4cc(CN5C(=O)/C(=N/NC(N)=S)c6ccccc65)nn4)[C@H]3C2)c(F)cc2c(=O)c(C(=O)O)cn(C3CC3)c12
MIC [1]: 0.12 µg/mL (≈ 0.162 µM) | CC50 at 72 h [2]: 16 µg/mL (≈ 21.5 µM) | selectivity ratio [3]: 128 | IC50 [4]: 6.73 µM | Cmax [5]: 1400 ng/mL | half-life [6]: 258 min | Tmax [7]: 52 min | AUC(0-inf) [8]: 3270 ng·h/mL | Activity (CHO): Toxic

COc1c(N2C[C@H]3CCCN(C(=O)Cn4cc(CN5C(=O)/C(=N/NC(N)=S)c6cc(F)ccc65)nn4)[C@H]3C2)c(F)cc2c(=O)c(C(=O)O)cn(C3CC3)c12
MIC [1]: 0.25 µg/mL (≈ 0.329 µM) | CC50 at 72 h [2]: 8 µg/mL (≈ 10.5 µM) | selectivity ratio [3]: 32 | IC50 [4]: 10.5 µM

CO/N=C1/C(=O)N(Cc2cn(CC(=O)N3CCC[C@@H]4CN(c5c(F)cc6c(=O)c(C(=O)O)cn(C7CC7)c6c5OC)C[C@@H]43)nn2)c2ccc(F)cc21
MIC [1]: 1 µg/mL (≈ 1.4 µM) | CC50 at 72 h [2]: 32 µg/mL (≈ 44.6 µM) | selectivity ratio [3]: 32

COc1c(N2C[C@H]3CCCN(C(=O)Cn4cc(CN5C(=O)C(=O)c6cc(F)ccc65)nn4)[C@H]3C2)c(F)cc2c(=O)c(C(=O)O)cn(C3CC3)c12
MIC [1]: 1 µg/mL (≈ 1.45 µM) | CC50 at 72 h [2]: 16 µg/mL (≈ 23.3 µM) | selectivity ratio [3]: 16

COc1c(N2C[C@H]3CCCN(C(=O)Cn4cc(CN5C(=O)/C(=N/O)c6ccccc65)nn4)[C@H]3C2)c(F)cc2c(=O)c(C(=O)O)cn(C3CC3)c12
MIC [1]: 1 µg/mL (≈ 1.46 µM) | CC50 at 72 h [2]: 32 µg/mL (≈ 46.7 µM) | selectivity ratio [3]: 32

COc1c(N2C[C@H]3CCCN(C(=O)Cn4cc(CN5C(=O)/C(=N/O)c6cc(F)ccc65)nn4)[C@H]3C2)c(F)cc2c(=O)c(C(=O)O)cn(C3CC3)c12
MIC [1]: 2 µg/mL (≈ 2.85 µM) | CC50 at 72 h [2]: 16 µg/mL (≈ 22.8 µM) | selectivity ratio [3]: 8

COc1c(N2C[C@H]3CCCN(C(=O)Cn4cc(CN5C(=O)C(=O)c6cccc(F)c65)nn4)[C@H]3C2)c(F)cc2c(=O)c(C(=O)O)cn(C3CC3)c12
MIC [1]: 8 µg/mL (≈ 11.6 µM) | CC50 at 72 h [2]: 32 µg/mL (≈ 46.5 µM) | selectivity ratio [3]: 4

CO/N=C1/C(=O)N(Cc2cn(CC(=O)N3CCC[C@@H]4CN(c5c(F)cc6c(=O)c(C(=O)O)cn(C7CC7)c6c5OC)C[C@@H]43)nn2)c2c(F)cccc21
MIC [1]: 16 µg/mL (≈ 22.3 µM) | CC50 at 72 h [2]: 16 µg/mL (≈ 22.3 µM) | selectivity ratio [3]: 1

COc1c(N2C[C@H]3CCCN(C(=O)Cn4cc(CN5C(=O)/C(=N/O)c6cccc(F)c65)nn4)[C@H]3C2)c(F)cc2c(=O)c(C(=O)O)cn(C3CC3)c12
MIC [1]: 16 µg/mL (≈ 22.8 µM) | CC50 at 72 h [2]: 16 µg/mL (≈ 22.8 µM) | selectivity ratio [3]: 1

COc1c(N2C[C@H]3CCCN(C(=O)Cn4cc(CN5C(=O)C(=O)c6ccccc65)nn4)[C@H]3C2)c(F)cc2c(=O)c(C(=O)O)cn(C3CC3)c12
MIC [1]: 0.25 µg/mL (≈ 0.373 µM) | CC50 at 72 h [2]: 32 µg/mL (≈ 47.8 µM) | selectivity ratio [3]: 128 | IC50 [4]: 5.97 µM

COc1c(N2C[C@H]3CCCN(C(=O)Cn4cc(CN5C(=O)/C(=N/NC(N)=S)c6cccc(F)c65)nn4)[C@H]3C2)c(F)cc2c(=O)c(C(=O)O)cn(C3CC3)c12
MIC [1]: 8 µg/mL (≈ 10.5 µM) | CC50 at 72 h [2]: 8 µg/mL (≈ 10.5 µM) | selectivity ratio [3]: 1

CO/N=C1/C(=O)N(Cc2cn(CC(=O)N3CCC[C@@H]4CN(c5c(F)cc6c(=O)c(C(=O)O)cn(C7CC7)c6c5OC)C[C@@H]43)nn2)c2ccc(C)cc21
MIC [1]: 4 µg/mL (≈ 5.61 µM) | CC50 at 72 h [2]: 64 µg/mL (≈ 89.8 µM) | selectivity ratio [3]: 16

COc1c(N2C[C@H]3CCCN(C(=O)Cn4cc(CN5C(=O)C(=O)c6cc(C)ccc65)nn4)[C@H]3C2)c(F)cc2c(=O)c(C(=O)O)cn(C3CC3)c12
MIC [1]: 2 µg/mL (≈ 2.93 µM) | CC50 at 72 h [2]: 64 µg/mL (≈ 93.6 µM) | selectivity ratio [3]: 32

COc1c(N2CCNC(C)C2)c(F)cc2c(=O)c(C(=O)O)cn(C3CC3)c12 (centres undefined) [GATIFLOXACIN]
MIC [1]: 0.5 µg/mL (≈ 1.33 µM) | CC50 at 72 h [2]: 64 µg/mL (≈ 170 µM) | selectivity ratio [3]: 128 | IC50 [4]: 13.3 µM

NNC(=O)c1ccncc1 [ISONIAZID]
MIC [1]: 0.12 µg/mL (≈ 0.875 µM) | selectivity ratio [3]: 1024

COc1c(N2C[C@@H]3CCCN[C@@H]3C2)c(F)cc2c(=O)c(C(=O)O)cn(C3CC3)c12 [MOXIFLOXACIN]
MIC [1]: 0.12 µg/mL (≈ 0.299 µM) | Cmax [5]: 10800 ng/mL | Tmax [7]: 27 min | AUC(0-inf) [8]: 19200 ng·h/mL

CO[C@H]1/C=C/O[C@@]2(C)Oc3c(C)c(O)c4c(O)c(c(/C=N/N5CCN(C)CC5)c(O)c4c3C2=O)NC(=O)/C(C)=C\C=C\[C@H](C)[C@H](O)[C@@H](C)[C@@H](O)[C@@H](C)[C@H](OC(C)=O)[C@@H]1C [RIFAMPIN]
MIC [1]: 0.06 µg/mL (≈ 0.0729 µM) | CC50 at 72 h [2]: > 128 µg/mL | selectivity ratio [3]: > 512
